RAD52 anneal inh – RAD52 (human) annealing inhibition | AID 651710 | recombinant RAD52 DNA annealing, FRET fluorescence | inhibition, % at 18.7 µM | hit rate 0.46% among 360,000 | P43351;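 active = every replicate showing at least 50% inhibition; inconclusive = mean inhibition at least 50% but not in every replicate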
N-glyco inh – N-linked glycosylation inhibition. D54 ERlucT glycosylation luciferase reporter, 24 h; percent of 100 nM tunicamycin response. reporter increase, % at 12.5 µM. hit rate 0.23% among 360,000. AID 588692;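 active = mean luciferase reporter signal, scaled so untreated is 0 and the glycosylation-blocking control 100, at or above a set limit in every replicate; inconclusive = mean reaches the limit but not every replicate does; inactive = mean below the limit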;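 also: luciferase carries N-glycosylation sites so blocking glycosylation raises the light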
FN deposit inh – fibronectin deposition inhibition; AH1F fibroblasts, Alexa488-fibronectin deposition fluorescence, overnight; hit rate 0.086% among 350,000; inhibition, % at 12.6 µM;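 active = mean inhibition across replicates of 30% or more, regardless of how many single replicates reach that level; inconclusive = mean under 30% yet at least half of replicates reach 30%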
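Assay system: AH1F fibroblasts / Quantity: 10000 cells per well / Medium: DMEM plus 2% serum, read in PBS / Reagent: labelled fibronectin 24 nM / Dosing: single dose, pinned / Times: 1 h cell attachment, overnight exposure to compound and label / Signal: fluorescence, ex 485 nm, em 525 nm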
RAD54 branch – RAD54 (human) branch migration inhibition. Q92698. RAD54 Holliday junction branch migration, FAM/BHQ fluorescence. inhibition, % at 10.4 µM. hit rate 0.14% among 360,000. AID 602329;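 active = mean normalized replicate activity at least 40 and at least half of replicates scoring 40 or more; inconclusive = only one of the two criteria met; inactive = mean below 40 and under half of replicates reaching 40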;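 also: inhibitors cause a drop in the FAM fluorescence signal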
MLL AF4-AF9 inh – inhibitors of human MLL-AF4/AF9 interaction; hit rate 0.47% among 350,000; AID 651704; AlphaScreen, biotin-AF4 peptide binding to FLAG-AF9; inhibition, % at 10 µM;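 active = every replicate reaching a set inhibition limit, whatever the replicate mean, cut at about 25% in these data; inconclusive = mean inhibition reaches that limit but some replicates miss it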
Target sequence (P42568 whole entry, looked up): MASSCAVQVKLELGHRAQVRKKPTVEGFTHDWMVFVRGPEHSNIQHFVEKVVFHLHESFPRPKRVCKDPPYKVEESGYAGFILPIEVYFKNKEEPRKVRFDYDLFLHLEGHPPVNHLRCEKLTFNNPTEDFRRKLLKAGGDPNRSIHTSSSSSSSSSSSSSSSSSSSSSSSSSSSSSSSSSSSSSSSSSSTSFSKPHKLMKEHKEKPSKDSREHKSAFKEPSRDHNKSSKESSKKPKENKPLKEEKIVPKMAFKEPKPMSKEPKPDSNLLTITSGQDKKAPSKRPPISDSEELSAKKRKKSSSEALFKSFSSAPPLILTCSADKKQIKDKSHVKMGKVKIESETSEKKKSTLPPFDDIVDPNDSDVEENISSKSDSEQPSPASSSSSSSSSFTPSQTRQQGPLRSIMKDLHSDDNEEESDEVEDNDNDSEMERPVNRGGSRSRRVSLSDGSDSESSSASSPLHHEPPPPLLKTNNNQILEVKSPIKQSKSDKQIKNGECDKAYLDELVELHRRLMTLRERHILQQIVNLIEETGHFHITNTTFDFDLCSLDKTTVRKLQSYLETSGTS
Rad54 DNA ctr – counter-screen for Rad54 inhibitors: DNA binding compounds; shares compounds with RAD54 branch; Acridine orange-DNA displacement, fluorescence polarization, 20 min; AC50, µM (highest dose often 35 µM); hit rate 8% among 460; AID 651673;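 active = signal drop giving an AC50 within twice the top valid tested concentration of each sample, actives reach about 35 µM in these data; inactive = activity opposite to expected, plus the rest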;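 also: polarization loss reports compound binding to salmon sperm DNA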
RAD52 DNA ctr – DNA binding artifact in RAD52 counter-screen. shares compounds with RAD52 anneal inh. Salmon sperm DNA/acridine orange FP displacement. AC50, µM. hit rate 8% among 1,000. AID 652128;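 active = fitted half-maximal concentration for signal loss at or below twice the highest dose tested, in every separate run, actives reach about 64 µM in these data; inconclusive = runs disagree, or flat partial signal loss, or poor fit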
Of the large screens only hits and unclear results are named; the others gave an inactive call (follow-up assays come after a bar, where shown). An excerpt weighted towards active compounds, which were near 0.92% of everything screened.

COC(=O)c1ccc(CN2CC(=O)N3[C@@H](CO)[C@H](c4ccc(-c5cccnc5)cc4)[C@@H]3C2)cc1	none (no result: N-glyco inh, RAD54 branch)
O=C(NCc1ccncn1)[C@H]1[C@H](CO)[C@H]2Cn3c(ccc(-c4cccc(F)c4)c3=O)[C@H]2N1CC1CC1	none (no result: N-glyco inh, FN deposit inh)
Cc1ccc2nc3c(c(Nc4ccc(O)cc4)c2c1)CCC3	RAD54 branch 67 | Rad54 DNA ctr inactive | RAD52 DNA ctr inactive
C[C@H]1CN([C@@H](C)CO)C(=O)c2cc(C3=CCCCC3)cnc2O[C@H]1CN(C)Cc1ccccc1	none (no result: N-glyco inh, FN deposit inh)
Cc1cc2c(cc1C)C(=O)CCC2	none
COc1ccc(/C=N/N2CCN(c3ccccc3OC)CC2)cc1OC	none (no result: RAD52 anneal inh, MLL AF4-AF9 inh)
COc1cc2nc(Nc3ccc(F)cc3)nc(N)c2cc1OC	RAD52 anneal inh 62, RAD54 branch 59 | Rad54 DNA ctr inactive | RAD52 DNA ctr 59µM
CNC[C@H]1Oc2ccc(NC(=O)NC(C)C)cc2CC(=O)N(C)C[C@@H]1C	none (no result: RAD52 anneal inh, N-glyco inh, RAD54 branch, MLL AF4-AF9 inh)
CCN(CC)CCN(C(=O)C1=COCCO1)c1nc2c(OC)ccc(OC)c2s1	RAD52 anneal inh 88, RAD54 branch 77 | Rad54 DNA ctr inactive | RAD52 DNA ctr inactive
COc1ccccc1CN1[C@H](CO)[C@@H]2c3ccccc3N(C(=O)C3CCCC3)C[C@@H]21	none (no result: N-glyco inh)
COc1ccc(-c2cc3nc(NCCCN(C)C)n(C)c(=O)c3s2)cc1OC	RAD52 anneal inh 84, RAD54 branch 69 | Rad54 DNA ctr inactive | RAD52 DNA ctr inactive
O=C(CCN1C(=O)/C(=C/c2ccco2)SC1=S)Nc1ccc(C(=O)O)c(O)c1	none
NC(N)=N/N=C/c1ccc(OCc2ccccc2Cl)cc1	none (no result: FN deposit inh) | RAD52 DNA ctr inactive
CN(C)CCCNc1nc2cc(-c3cccc(Cl)c3)sc2c(=O)n1C	RAD52 anneal inh 89, RAD54 branch 50 | Rad54 DNA ctr inactive | RAD52 DNA ctr inactive
CO[C@H]1CN(C)C(=O)c2cc(NC(=O)c3cccc(F)c3)ccc2OC[C@@H](C)N(C(C)=O)C[C@H]1C	none (no result: RAD52 anneal inh, N-glyco inh, RAD54 branch, MLL AF4-AF9 inh)
COc1cccc(C#Cc2ccc([C@@H]3[C@H](CO)N4C(=O)CN(C(C)=O)C[C@@H]34)cc2)c1	none (no result: N-glyco inh, FN deposit inh, RAD54 branch)
COCCNc1nc(SC)nc2sc3c(c12)CCN(C)C3	none
COc1ccc(OC)c(Nc2nc(NCCCN(C)C)nc(N)c2[N+](=O)[O-])c1	RAD52 anneal inh 95, RAD54 branch 74 | Rad54 DNA ctr inactive | RAD52 DNA ctr inactive
C/C(Cn1ncc(N2CCOCC2)c(Cl)c1=O)=N\O	none
C[C@@H]1CN([C@H](C)CO)S(=O)(=O)c2ccc(-c3cccnc3)cc2O[C@H]1CN(C)C(=O)CN(C)C	none (no result: N-glyco inh)
CS(=O)(=O)Nc1ccc2c(c1)[C@@H]1C[C@H](CC(=O)NCc3ccc(Cl)cc3)O[C@H](CO)[C@@H]1O2	none (no result: N-glyco inh)
COc1cc(-c2cnc3c(NC=O)cc(-c4cccc(C(=O)NCCN(C)C)c4)cn23)cc(OC)c1OC	RAD52 anneal inh 93, RAD54 branch 101 | Rad54 DNA ctr inactive | RAD52 DNA ctr inactive
COc1ccc(NC(=O)Nc2ccc3c(c2)C(=O)N([C@H](C)CO)C[C@@H](C)[C@H](CN(C)Cc2ccncc2)OCCCC[C@@H](C)O3)cc1	none (no result: N-glyco inh, FN deposit inh)
Cc1cc(=O)oc2cc(OCC3CC(c4ccc(Cl)cc4)=NO3)ccc12 (centres undefined)	none (no result: RAD52 anneal inh, MLL AF4-AF9 inh)
C[C@@H]1CN([C@@H](C)CO)C(=O)c2cc(-c3ccccc3F)cnc2O[C@H]1CN(C)C(=O)c1cnccn1	none (no result: N-glyco inh)
CN(C)CCNC(=O)c1cccc(-c2cnc3c(NC=O)cc(-c4ccc(C(=O)N5CCOCC5)cc4)cn23)c1	RAD52 anneal inh 63, RAD54 branch inconclusive | Rad54 DNA ctr inactive | RAD52 DNA ctr inactive
CCOC(=O)c1c(NC(=O)c2ccc(S(=O)(=O)N3CCOCC3)cc2)sc2c1CCN(C)C2	RAD52 anneal inh 59, RAD54 branch 89 (no result: FN deposit inh) | Rad54 DNA ctr inactive | RAD52 DNA ctr inactive
Cc1cc(-c2cc(NC=O)c3ncc(-c4cccc(C(=O)NCCN(C)C)c4)n3c2)cc(C)c1O	RAD52 anneal inh 92, RAD54 branch 62 | Rad54 DNA ctr inactive | RAD52 DNA ctr inactive
CN(C)CCNC(=O)c1cccc(-c2cnc3c(NC=O)cc(-c4ccccc4F)cn23)c1	RAD52 anneal inh 96, RAD54 branch 63 (no result: FN deposit inh) | Rad54 DNA ctr inactive | RAD52 DNA ctr inactive
O=C(NC1CCCC1)N1CC2(C1)[C@@H](c1ccccc1)[C@@H](CO)N2CC1CCOCC1	none (no result: N-glyco inh, FN deposit inh, RAD54 branch)
Cc1ccc(-c2nc(C(=O)NCCCN(C)C)cc3c2[nH]c2ccccc23)cc1	RAD52 anneal inh 93, N-glyco inh 46, RAD54 branch 105 | Rad54 DNA ctr inactive | RAD52 DNA ctr inconclusive
Cc1c(C)n(CCN(C)C)c2ccc(C(=O)OCCN(C)C)cc12	RAD52 anneal inh 103, RAD54 branch 104 | Rad54 DNA ctr inactive | RAD52 DNA ctr inactive
CCN(CC)CCN1CCN(c2cncc(-c3cccc(N)c3)n2)CC1	RAD52 anneal inh 99, RAD54 branch 73 | Rad54 DNA ctr inactive | RAD52 DNA ctr inactive
Nc1nc(N)c2c(ccc3nccc32)[nH]1	RAD52 anneal inh 77, RAD54 branch 62 | Rad54 DNA ctr inactive | RAD52 DNA ctr inactive
CN(C)CCCN(C(=O)CCOc1ccccc1)c1nc2ccc(F)cc2s1	RAD52 anneal inh 89, RAD54 branch 65 | Rad54 DNA ctr inactive | RAD52 DNA ctr inactive
Nc1cc2ccncc2c2ccccc12	RAD52 anneal inh 60, RAD54 branch 70 | Rad54 DNA ctr inactive | RAD52 DNA ctr inactive
Cc1ccsc1-c1cc2nc(NCCCN(C)C)n(C)c(=O)c2s1	RAD52 anneal inh 58, RAD54 branch inconclusive | Rad54 DNA ctr inactive | RAD52 DNA ctr inactive
CC(=O)N(C)C[C@@H]1Oc2c(NS(C)(=O)=O)cccc2C(=O)N(C)C[C@@H]1C	none (no result: RAD52 anneal inh, N-glyco inh, RAD54 branch, MLL AF4-AF9 inh)
CCCCN(CC)CCCNC(=O)c1cc2c(-c3ccc(OC)c(OC)c3)nn(C)c2s1	RAD52 anneal inh 94, RAD54 branch 91 | Rad54 DNA ctr inactive | RAD52 DNA ctr inactive
CN(C)C(=O)C[C@@H]1C[C@H]2c3cc(NS(C)(=O)=O)ccc3O[C@H]2[C@@H](CO)O1	none (no result: N-glyco inh)
COc1cc(-c2cnc3c(NC(C)=O)cc(-c4cccc(C(=O)NCCO)c4)cn23)cc(OC)c1OC	none
Nc1ccc(Nc2nc(-c3ccncc3)cs2)cc1	none (no result: FN deposit inh)
CC(C)NC(=O)N(C)C[C@@H]1Oc2ccc(NC(=O)Nc3cccc4ccccc34)cc2CC(=O)N([C@H](C)CO)C[C@@H]1C	none (no result: N-glyco inh, FN deposit inh, MLL AF4-AF9 inh)
Cc1[nH]c2ccccc2c1CC#N	none
CN(C)CCNC(=O)c1cccc(-c2cnc3c(NC=O)cc(-c4cccs4)cn23)c1	RAD52 anneal inh 68, RAD54 branch 63 | Rad54 DNA ctr inactive | RAD52 DNA ctr inactive

Screening results: PubChem BioAssay, Broad Institute
